From ChEMBL document CHEMBL4828761, “Development and crystallography-aided SAR studies of multifunctional BuChE inhibitors and 5-HT6R antagonists with β-amyloid anti-aggregation properties” (Eur J Med Chem, 2021)

Legend:
Cholinesterase [1] = molecular target: T1, Cholinesterase (Homo sapiens, UniProt P06276); experiment: Inhibition of BuChE in human plasma using BTC as substrate at 10 uM preincubated with enzyme for 5 mins followed by substrate addition for 5 mins by Ellman's method relative to control; assay type: cell-free; conditions: time 10.0 min
T1 sequence (P06276 whole entry): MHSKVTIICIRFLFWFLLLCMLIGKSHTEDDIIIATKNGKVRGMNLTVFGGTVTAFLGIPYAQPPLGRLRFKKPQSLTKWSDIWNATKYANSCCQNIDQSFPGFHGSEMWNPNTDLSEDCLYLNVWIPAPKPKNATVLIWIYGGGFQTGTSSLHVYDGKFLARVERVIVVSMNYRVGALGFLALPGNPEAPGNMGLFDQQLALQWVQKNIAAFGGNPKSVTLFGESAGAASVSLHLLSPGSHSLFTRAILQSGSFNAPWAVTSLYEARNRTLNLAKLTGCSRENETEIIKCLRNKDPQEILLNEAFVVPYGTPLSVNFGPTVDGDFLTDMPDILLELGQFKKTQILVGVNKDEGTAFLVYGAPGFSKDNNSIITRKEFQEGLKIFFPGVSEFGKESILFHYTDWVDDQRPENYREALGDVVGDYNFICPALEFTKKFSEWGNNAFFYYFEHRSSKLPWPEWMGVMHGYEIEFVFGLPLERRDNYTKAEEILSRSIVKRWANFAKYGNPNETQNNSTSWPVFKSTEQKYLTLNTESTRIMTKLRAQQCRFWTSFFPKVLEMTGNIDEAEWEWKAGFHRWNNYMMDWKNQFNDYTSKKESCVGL
In short: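 Human plasma BuChE at 0.384 U/mL final, with DTNB in 0.1 M phosphate buffer pH 8.0. Compound at 10 µM screened, preincubated 5 min at 36 °C.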

[2] = molecular target: 5-hydroxytryptamine receptor 6 (Homo sapiens, UniProt P50406); experiment: Displacement of [3H]LSD from human 5HT6 receptor expressed in CHO-K1 membrane incubated for 60 mins by solid scintillation counting analysis; assay type: cell membranes
Chain of 5-hydroxytryptamine receptor 6 (P50406 whole entry): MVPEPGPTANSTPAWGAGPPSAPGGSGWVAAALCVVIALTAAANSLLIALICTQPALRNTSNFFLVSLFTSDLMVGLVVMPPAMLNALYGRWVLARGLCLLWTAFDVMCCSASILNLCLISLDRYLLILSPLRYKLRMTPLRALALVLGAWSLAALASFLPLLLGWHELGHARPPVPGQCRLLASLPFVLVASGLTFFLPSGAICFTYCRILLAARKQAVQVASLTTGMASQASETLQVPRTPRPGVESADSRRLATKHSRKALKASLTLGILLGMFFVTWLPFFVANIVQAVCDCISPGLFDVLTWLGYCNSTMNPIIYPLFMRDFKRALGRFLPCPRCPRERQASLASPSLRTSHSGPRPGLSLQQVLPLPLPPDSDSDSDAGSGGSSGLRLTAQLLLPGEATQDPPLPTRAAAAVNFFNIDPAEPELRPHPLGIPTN

Cholinesterase [3] = molecular target: Cholinesterase (Equus caballus, UniProt P81908); experiment: Inhibition of equine serum BuChE using BTC as substrate preincubated with enzyme for 5 mins followed by substrate addition for 5 mins by Ellman's method; assay type: cell-free
Chain of Cholinesterase (Equus caballus, UniProt P81908) (P81908 whole entry): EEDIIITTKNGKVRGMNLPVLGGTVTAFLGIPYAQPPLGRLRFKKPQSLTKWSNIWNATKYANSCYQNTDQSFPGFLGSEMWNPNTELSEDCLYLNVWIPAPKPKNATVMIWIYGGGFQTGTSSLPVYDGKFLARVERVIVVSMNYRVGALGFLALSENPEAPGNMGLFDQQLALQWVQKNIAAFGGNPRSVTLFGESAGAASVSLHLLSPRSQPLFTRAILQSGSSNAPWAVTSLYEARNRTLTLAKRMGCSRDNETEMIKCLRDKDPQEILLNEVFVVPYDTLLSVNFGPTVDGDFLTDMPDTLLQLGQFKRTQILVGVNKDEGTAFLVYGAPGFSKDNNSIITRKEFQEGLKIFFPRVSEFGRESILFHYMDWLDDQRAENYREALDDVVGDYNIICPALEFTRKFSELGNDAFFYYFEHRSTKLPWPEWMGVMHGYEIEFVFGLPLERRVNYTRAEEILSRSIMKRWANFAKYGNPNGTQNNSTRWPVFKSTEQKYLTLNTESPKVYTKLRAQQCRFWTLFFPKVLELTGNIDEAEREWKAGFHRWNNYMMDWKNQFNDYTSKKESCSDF

[4] = molecular target: Amyloid-beta precursor protein (Homo sapiens) (UniProt P05067); experiment: Inhibition of amyloid beta (1 to 42) (unknown origin) self aggregation at 10 uM incubated for 24 to 48 hrs by Thioflavin-T based fluorometric assay; conditions: time lower […], time upper 48.0 hrs
Chain of Amyloid-beta precursor protein (Homo sapiens) (P05067 whole entry): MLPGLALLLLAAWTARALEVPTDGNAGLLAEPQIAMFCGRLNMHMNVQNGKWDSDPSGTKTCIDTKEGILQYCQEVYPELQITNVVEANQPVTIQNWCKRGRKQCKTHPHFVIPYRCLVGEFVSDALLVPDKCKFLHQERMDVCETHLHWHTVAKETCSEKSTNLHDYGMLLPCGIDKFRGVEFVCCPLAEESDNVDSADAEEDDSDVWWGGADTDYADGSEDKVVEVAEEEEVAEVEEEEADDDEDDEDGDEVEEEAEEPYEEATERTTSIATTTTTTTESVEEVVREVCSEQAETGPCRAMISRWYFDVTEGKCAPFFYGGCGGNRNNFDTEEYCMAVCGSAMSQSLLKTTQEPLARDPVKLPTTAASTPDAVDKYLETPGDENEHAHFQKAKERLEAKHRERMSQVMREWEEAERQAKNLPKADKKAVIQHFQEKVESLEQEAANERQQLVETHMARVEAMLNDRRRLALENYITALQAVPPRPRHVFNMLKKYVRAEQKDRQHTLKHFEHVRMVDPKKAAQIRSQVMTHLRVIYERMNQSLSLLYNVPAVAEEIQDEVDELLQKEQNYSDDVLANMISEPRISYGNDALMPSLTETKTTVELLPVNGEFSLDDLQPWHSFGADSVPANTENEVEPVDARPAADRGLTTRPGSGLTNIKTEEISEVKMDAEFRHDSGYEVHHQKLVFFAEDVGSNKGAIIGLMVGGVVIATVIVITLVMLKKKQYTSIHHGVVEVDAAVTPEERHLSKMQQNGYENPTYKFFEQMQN

Cholinesterase [5] = molecular target: T1, Cholinesterase; experiment: Inhibition of BuChE in human plasma using BTC as substrate preincubated with enzyme for 5 mins followed by substrate addition for 5 mins by Ellman's method; assay type: cell-free
In short: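 Human plasma BuChE at 0.384 U/mL final, with DTNB in 0.1 M phosphate pH 8.0. […] BTC solution (0.00375 M) added; A412 after 5 min. Run in triplicate; IC50 from nonlinear regression of residual activity versus concentration.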

[6] = Metabolic stability in mouse liver microsomes assessed as parent compound remaining at 50 microM preincubated for 5 mins followed by incubation with NADPH regenerating system for 120 mins by UPLC-MS analysis; assay type: ADME, Microsome; conditions: time 125 min, read-out: Stability
In short: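 Mouse liver microsomes 1 mg/mL in 0.1 M Tris-HCl pH 7.4 with 50 μM compound, preincubated 5 min at 37 °C, then started with NADPH regeneration system; stopped after 120 min at 37 °C with cold methanol, centrifuged, supernatant analysed by UPLC-MS for remaining parent and metabolites. Verapamil served as reference.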

[7] = Cytotoxicity against human HepG2 cells assessed as non-toxic concentration incubated for 72 hrs by MTS assay; assay type: cell-based; conditions: read-out: MNCC
In short: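 HepG2 cells grown in MEM with 2 mM glutamine, 1% NEAA, 10% FBS at 37 °C, 5% CO2. Compounds tested in quadruplicate at 0.1, 1, 10 and 100 μM for 72 h; viability read by MTS (CellTiter 96 AQueous) assay. Doxorubicin 1 μM and CCCP 10 μM served as positive controls.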

Acetylcholinesterase = Acetylcholinesterase (Electrophorus electricus, UniProt O42275); experiment: Inhibition of electric eel AchE using ATC as substrate preincubated with enzyme for 5 mins followed by substrate addition for 5 mins by Ellman's method
Chain of Acetylcholinesterase (O42275 whole entry): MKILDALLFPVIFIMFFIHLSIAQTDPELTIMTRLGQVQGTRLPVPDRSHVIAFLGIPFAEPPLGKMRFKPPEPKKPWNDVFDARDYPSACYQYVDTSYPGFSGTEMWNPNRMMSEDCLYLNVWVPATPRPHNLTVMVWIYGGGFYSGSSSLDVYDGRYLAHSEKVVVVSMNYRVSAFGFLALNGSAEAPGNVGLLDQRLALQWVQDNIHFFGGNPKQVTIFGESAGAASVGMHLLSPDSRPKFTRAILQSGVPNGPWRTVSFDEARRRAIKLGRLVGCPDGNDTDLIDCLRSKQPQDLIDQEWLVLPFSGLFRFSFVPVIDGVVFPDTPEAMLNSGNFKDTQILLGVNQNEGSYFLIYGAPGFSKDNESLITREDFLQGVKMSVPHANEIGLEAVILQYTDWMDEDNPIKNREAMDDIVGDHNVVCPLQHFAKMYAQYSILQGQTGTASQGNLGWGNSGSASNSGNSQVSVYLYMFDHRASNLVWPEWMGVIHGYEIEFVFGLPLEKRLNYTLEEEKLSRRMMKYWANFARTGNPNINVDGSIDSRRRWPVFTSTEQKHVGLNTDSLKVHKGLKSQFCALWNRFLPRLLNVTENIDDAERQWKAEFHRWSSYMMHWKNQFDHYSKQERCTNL
In short: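 Electric eel AChE at 0.384 U/mL final, with DTNB in 0.1 M phosphate pH 8.0. […] ATC solution (0.00375 M) added; A412 after 5 min. Run in triplicate; IC50 by nonlinear regression of residual activity versus concentration.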

Row | Compound | inhibition (Cholinesterase [1]) [%] | Ki [2] [nM] | IC50 (Cholinesterase [3]) [nM] | inhibition [4] [%] | IC50 (Cholinesterase [5]) [nM] | remaining at 2 h, 50 µM [6] [%] | MNTC at 72 h [7] [µM] | IC50 (Acetylcholinesterase) [nM]
1 | COC(=O)c1ccc(CNCCOc2cccc3c2ccn3S(=O)(=O)c2ccccc2)cc1 | < 50 | 13 | 14300 | < 20 | – | – | – | –
2 | CNCCOc1cccc2c1ccn2S(=O)(=O)c1ccccc1 | < 50 | 1.6 | – | < 20 | – | – | – | –
3 | O=S(=O)(c1ccccc1)N1CCc2c(OCCNCc3ccccc3)cccc21 | – | – | 1320 | – | – | – | – | –
4 | Cc1cccc(CNCCOc2cccc3c2CCN3S(=O)(=O)c2ccccc2)c1 | < 50 | 12 | 2300 | < 20 | – | – | – | –
5 | O=S(=O)(c1cccc2ccccc12)n1ccc2c(OCCNCc3ccccc3)cccc21 | – | – | 401 | – | – | – | – | –
6 | O=S(=O)(c1ccccc1)n1ccc2c(OCCNCc3ccc4c(c3)OCCO4)cccc21 | < 50 | 0.5 | 2170 | < 20 | – | – | – | –
7 | O=S(=O)(c1ccccc1)n1ccc2c(OCCNCc3ccccc3Cl)cccc21 | – | – | 881 | – | 10500 | – | – | –
8 | O=S(=O)(c1ccccc1)n1ccc2c(OCCNCC3CCCC3)cccc21 | – | – | 269 | – | 1360 | – | – | –
9 | COc1ccc(NS(=O)(=O)c2ccc(I)cc2)cc1N1CCN(C)CC1 | < 50 | – | – | – | – | – | – | –
10 | CC(C)(C)OC(=O)N1CCCC(CNCCOc2cccc3c2ccn3S(=O)(=O)c2ccccc2)C1 (centres undefined) | – | – | 125 | – | 206 | 0 | ≤ 1 | –
11 | COc1cccc(CNCCOc2cccc3c2ccn3S(=O)(=O)c2ccccc2)c1 | < 50 | 3.6 | 1660 | 27.6 | – | – | – | –
12 | Cc1cccc(CNCCOc2cccc3c2ccn3S(=O)(=O)c2ccccc2)c1 | – | – | 401 | – | 2820 | – | – | –
13 | O=S(=O)(c1ccccc1)n1ccc2c(OCCNCC3CCCNC3)cccc21 (centres undefined) | < 50 | 75 | 2260 | 27.3 | – | – | – | –
14 | CC(=O)Nc1ccc(CNCCOc2cccc3c2ccn3S(=O)(=O)c2ccccc2)cc1 | < 50 | 0.3 | 3800 | < 20 | – | – | – | –
15 | CSc1ccc2c(c1)C(N1CCN(C)CC1)Cc1ccccc1S2 (centres undefined) | < 50 | – | – | – | – | – | – | –
16 | CN(CCOc1cccc2c1ccn2S(=O)(=O)c1ccccc1)Cc1ccccc1 | < 50 | 27 | 1420 | < 20 | – | – | – | –
17 | O=S(=O)(c1ccccc1)n1ccc2c(OCCNCc3ccc(F)cc3)cccc21 | < 50 | 6 | 985 | 40.5 | – | – | – | –
18 | O=S(=O)(c1ccccc1)n1ccc2c(OCCNCc3cccc(Cl)c3)cccc21 | > 50 | 5 | 580 | < 20 | 11800 | – | – | –
19 | O=S(=O)(c1ccccc1)n1ccc2c(OCCNCc3cccc(C(F)(F)F)c3)cccc21 | < 50 | 4 | 2200 | < 20 | – | – | – | –
20 | CC(=O)Oc1ccc(CNCCOc2cccc3c2ccn3S(=O)(=O)c2ccccc2)cc1 | – | – | 228 | – | 1920 | – | – | –
21 | CC(=O)Oc1ccc(CNCCOc2cccc3c2CCN3S(=O)(=O)c2ccccc2)cc1 | < 50 | 70 | 660 | < 20 | – | – | – | –
22 | O=S(=O)(c1ccccc1)n1ccc2c(N3CCN(Cc4ccccc4)CC3)cccc21 | < 50 | 60 | – | < 20 | – | – | – | –
23 | O=c1[nH]c2c(OCCNCc3ccccc3)cccc2n1Cc1ccccc1 | < 50 | 144 | 1840 | 32.9 | – | – | – | 1080
24 | O=S(=O)(c1ccccc1)n1ccc2c(OCCNCC3CC3)cccc21 | < 50 | 2.7 | 2220 | < 20 | – | – | – | –
25 | CC(C)(C)OC(=O)N1CCCC(CNCCOc2cccc3c2ccn3S(=O)(=O)c2cccc3ccccc23)C1 (centres undefined) | – | – | 5.8 | – | – | – | – | –
26 | CC(C)(C)OC(=O)N1CCCC(CNCCOc2cccc3c2CC(=O)N3Cc2ccccc2)C1 (centres undefined) | < 50 | 146 | 1080 | 65.2 | – | – | – | –

Row | Compound | inhibition (Cholinesterase [1]) [%] | Ki [2] [nM] | IC50 (Cholinesterase [3]) [nM] | inhibition [4] [%] | IC50 (Cholinesterase [5]) [nM] | remaining at 2 h, 50 µM [6] [%] | MNTC at 72 h [7] [µM] | IC50 (Acetylcholinesterase) [nM]
27 | CC(C)(C)OC(=O)N1CCC(CNCCOc2cccc3c2ccn3S(=O)(=O)c2ccccc2)CC1 | < 50 | 7 | 4820 | 69.7 | – | – | – | –
28 | Cc1cccc(CNCCOc2cccc3c2ccn3S(=O)(=O)c2cccc3ccccc23)c1 | < 50 | 12 | 148 | 23.6 | – | – | – | –
29 | c1ccc(CNCCOc2cccc3c2ccn3Cc2ccccc2)cc1 | < 50 | 232 | 626 | 71.3 | – | – | – | –
30 | O=S(=O)(c1ccccc1)n1ccc2c(OCCNCc3ccc(Cl)cc3)cccc21 | < 50 | 16 | 1320 | < 20 | – | – | – | –
31 | O=S(=O)(c1ccccc1)n1ccc2c(OCCNCc3ccccc3)cccc21 | – | – | 473 | – | 1610 | 57 | ≤ 10 | –
32 | CN(C)c1cccc(CNCCOc2cccc3c2ccn3S(=O)(=O)c2ccccc2)c1 | < 50 | 6 | 894 | < 20 | – | – | – | –
33 | O=S(=O)(c1ccccc1)n1ccc2c(OCCNCc3cc(Cl)cc(Cl)c3)cccc21 | – | – | 414 | – | – | – | – | –
34 | O=C1Cc2c(OCCNCc3ccccc3)cccc2N1Cc1ccccc1 | < 50 | 55 | 4430 | 42.4 | – | – | – | 1710
35 | CC(=O)Oc1ccc(CNCCOc2cccc3c2ccn3S(=O)(=O)c2cccc3ccccc23)cc1 | < 50 | 24 | 261 | < 20 | – | – | – | –
36 | c1ccc(CNCCOc2cccc3c2CCN3Cc2ccccc2)cc1 | < 50 | 389 | 997 | 72.5 | – | – | – | –
37 | COc1ccc(CNCCOc2cccc3c2ccn3S(=O)(=O)c2ccccc2)cc1OC | < 50 | 0.5 | 3320 | 36.8 | – | – | – | –
38 | Cc1cccc(CNCCOc2cccc3c2CC(=O)N3Cc2ccccc2)c1 | < 50 | 53 | 1850 | 58.5 | – | – | – | 1280
39 | Cc1cccc(CNCCOc2cccc3c2ccn3Cc2ccccc2)c1 | < 50 | 293 | 958 | – | – | – | – | –
40 | CC(=O)Oc1cccc(CNCCOc2cccc3c2ccn3S(=O)(=O)c2ccccc2)c1 | – | – | 474 | – | 5620 | – | – | –
41 | O=S(=O)(c1ccccc1)n1ccc2c(OCCNCc3ccccn3)cccc21 | < 50 | 0.4 | 1290 | < 20 | – | – | – | –
42 | COc1ccc(CNCCOc2cccc3c2ccn3S(=O)(=O)c2ccccc2)cc1 | < 50 | 1.4 | 1330 | 54.2 | – | – | – | –
43 | O=[N+]([O-])c1ccc(CNCCOc2cccc3c2ccn3S(=O)(=O)c2ccccc2)cc1 | < 50 | 22 | 18300 | 35.1 | – | – | – | –
44 | CC(C)(C)OC(=O)N1CCCC(CNCCOc2cccc3c2[nH]c(=O)n3Cc2ccccc2)C1 (centres undefined) | < 50 | 155 | 467 | 43.9 | – | – | – | –
45 | Cc1cccc(CNCCOc2cccc3c2[nH]c(=O)n3Cc2ccccc2)c1 | < 50 | 207 | 1500 | 64.3 | – | – | – | 1800
46 | CCOc1ccc(CNCCOc2cccc3c2ccn3S(=O)(=O)c2ccccc2)cc1 | < 50 | 13 | 3300 | < 20 | – | – | – | –
47 | CC(C)(C)OC(=O)N1CCCC(CNCCOc2cccc3c2CCN3S(=O)(=O)c2ccccc2)C1 (centres undefined) | – | – | 201 | – | 1360 | – | – | –
48 | CN(C)c1ccc(CNCCOc2cccc3c2ccn3S(=O)(=O)c2ccccc2)cc1 | < 50 | 3.5 | 3080 | < 20 | – | – | – | –
49 | O=S(=O)(c1ccccc1)n1ccc2c(OCCNCc3ccncc3)cccc21 | < 50 | 3 | – | < 20 | – | – | – | –
50 | Cc1cccc(CNCCOc2cccc3c2CCN3Cc2ccccc2)c1 | < 50 | 1470 | 1260 | 72.6 | – | – | – | –
51 | Cc1ccc(CNCCOc2cccc3c2ccn3S(=O)(=O)c2ccccc2)o1 | < 50 | 3 | 3000 | < 20 | – | – | – | –
52 | CCOc1cccc(CNCCOc2cccc3c2ccn3S(=O)(=O)c2ccccc2)c1 | < 50 | 3 | 2410 | < 20 | – | – | – | –
